Laboratory results as given in ChEMBL document CHEMBL1123930, “Structure-activity relationships among di- and tetramine disulfides related to benextramine” (1987).
Calls of active or inactive are those of the source. The calls are words filed in the database; no cut-off is given here.

Legend:
Format in all cases: functional
[1] = target: Adrenergic receptor alpha (Rattus norvegicus) (UniProt P15823+P23944+P43140+P22086+P19328+P22909); assay: Irreversible inhibition against Norepinephrine (NE)-induced response in rat vas deferens with benextramine (BHC) as standard at a concentration of 2 x 10e-5 M
In short: (§1)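 Rat vas deferens tissues were held at 32 °C under 95% O2/5% CO2 at 0.50 g loading tension, with contractions recorded by force transducer. After 1 h equilibration and a medium change, antagonist was incubated for 30 min, then drained and washed out for 30 min. Cumulative NE concentration-response curves followed. The fall in maximal response, as percent of control, is reported as mean ± SEM of five experiments.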

Rattus norvegicus [2] = organism: Rattus norvegicus; assay: Irreversible inhibition against Norepinephrine (NE)-induced response in rat vas deferens with benextramine (BHC) as standard at a concentration of 10e-4 M; in short: as §1
Rattus norvegicus [3] = organism: Rattus norvegicus; assay: Irreversible inhibition against Norepinephrine (NE)-induced response in rat vas deferens with benextramine (BHC) as standard at a concentration of 2 x 10e-5 M; Inactive; in short: as §1
Rattus norvegicus [4] = organism: Rattus norvegicus; assay: Irreversible inhibition against Norepinephrine (NE)-induced response in rat vas deferens with benextramine (BHC) as standard at a concentration of 6 x 10e-6 M; in short: as §1
Rattus norvegicus [5] = organism: Rattus norvegicus; assay: Irreversible inhibition against Norepinephrine (NE)-induced response in rat vas deferens with benextramine (BHC) as standard at a concentration of 10e-4 M; Inactive; in short: as §1

Row | inhibition [1] [%] | SMILES | inhibition at 100 µM (Rattus norvegicus [2]) [%] | inhibition (Rattus norvegicus [3]) | other results
1 | 43 | OC(CNCCCCCCNCCSSCCNCCCCCCNCC(O)c1ccc2c(c1)OCO2)c1ccc2c(c1)OCO2 (stereo not given) |  |  | 
2 |  | c1ccc2c(c1)OC[C@H](CNCCCCCCNCCSSCCNCCCCCCNC[C@H]1COc3ccccc3O1)O2 | 79 | inactive | 
3 | 100 | Cn1ccc(CNCCCCCCNCCSSCCNCCCCCCNCc2ccn(C)c2)c1 |  |  | inhibition at 6 µM (Rattus norvegicus [4]): 54%
4 | 70 | c1csc(CNCCCCCCNCCSSCCNCCCCCCNCc2cccs2)c1 |  |  | 
5 |  | c1ccc2c(c1)CCN(CCCCCCNCCSSCCNCCCCCCN1CCc3ccccc3C1)C2 | 66 | inactive | 
6 | 100 | COc1ccccc1CNCCCCCCNCCSSCCNCCCCCCNCc1ccccc1OC [BENEXTRAMINE] |  |  | inhibition at 6 µM (Rattus norvegicus [4]): 35%
7 | 32 | c1ccc(CNCCCCCCOCCSSCCOCCCCCCNCc2ccccc2)cc1 |  |  | 
8 | 37 | c1ccc2c(c1)CCN2CCCCCCNCCSSCCNCCCCCCN1CCc2ccccc21 |  |  | 
9 | 60 | c1ccc(COCCCCCCNCCSSCCNCCCCCCOCc2ccccc2)cc1 |  |  | 
10 | 87 | COc1ccc(C(O)CNCCCCCCNCCSSCCNCCCCCCNCC(O)c2ccc(OC)c(OC)c2)cc1OC (stereo not given) |  |  | 
11 |  | CN(CCCCCCNCc1ccccc1N)CCSSCCN(C)CCCCCCNCc1ccccc1N | 38 | inactive | 
12 |  | CCN(CC)CCSSCCN(CC)CC |  | inactive | inhibition (Rattus norvegicus [5]): inactive
13 |  | c1ccc2c(CNCCCCCCNCCSSCCNCCCCCCNCc3c[nH]c4ccccc34)c[nH]c2c1 | 46 | inactive | 
14 | 36 | COc1ccccc1CNCCCCCCOCCSSCCOCCCCCCNCc1ccccc1OC |  |  | 
15 |  | c1ccc2c(c1)OCC(CNCCCCCCNCCSSCCNCCCCCCNCC1COc3ccccc3O1)O2 (stereo not given) | 53 | inactive | 
16 | 92 | Oc1ccc(C(O)CNCCCCCCNCCSSCCNCCCCCCNCC(O)c2ccc(O)c(O)c2)cc1O (stereo not given) |  |  | 
17 | 57 | NC(CCCCCNCCSSCCNCCCCCC(N)Cc1ccccc1)Cc1ccccc1 (stereo not given) |  |  | 
18 | 100 | c1coc(CNCCCCCCNCCSSCCNCCCCCCNCc2ccco2)c1 |  |  | inhibition at 6 µM (Rattus norvegicus [4]): 79%
19 |  | CN(CCCCCCN1CNc2ccccc2C1)CCSSCCN(C)CCCCCCN1CNc2ccccc2C1 | 6 | inactive | 
20 | 58 | COc1ccccc1COCCCCCCNCCSSCCNCCCCCCOCc1ccccc1OC |  |  | 

Row | inhibition [1] [%] | SMILES | inhibition at 100 µM (Rattus norvegicus [2]) [%] | inhibition (Rattus norvegicus [3]) | other results
21 | 89 | c1ccc2c(c1)CN(CCCCCCNCCSSCCNCCCCCCN1CNc3ccccc3C1)CN2 |  |  | 
22 | 12 | c1ccc(CNCCSSCCNCc2ccccc2)cc1 | 48 |  | 
23 |  | c1ccc2c(c1)CN(CCCCCCNCCSSCCNCCCCCCN1COc3ccccc3C1)CO2 | 34 | inactive | 
24 |  | c1ccc(CCNCCCCCCNCCSSCCNCCCCCCNCCc2ccccc2)cc1 | 32 | inactive | 
25 | 34 | CN(CCCCCCN1CCCCC1)CCSSCCN(C)CCCCCCN1CCCCC1 |  |  | 
26 | 82 | COc1ccccc1C(O)CNCCCCCCNCCSSCCNCCCCCCNCC(O)c1ccccc1OC (stereo not given) |  |  | 
27 | 100 | C(CCCN1CCCCC1)CCNCCSSCCNCCCCCCN1CCCCC1 |  |  | inhibition at 6 µM (Rattus norvegicus [4]): 56%
28 |  | CC(C)(C)NCCSSCCNC(C)(C)C |  | inactive | inhibition (Rattus norvegicus [5]): inactive
29 | 79 | Nc1ccccc1CNCCCCCCNCCSSCCNCCCCCCNCc1ccccc1N |  |  | 
30 |  | c1cc2c(cc1COCCCCCCNCCSSCCNCCCCCCOCc1ccc3c(c1)OCO3)OCO2 | 45 | inactive | 
31 | 98 | COc1cc(C(O)CNCCCCCCNCCSSCCNCCCCCCNCC(O)c2cc(OC)c(OC)c(OC)c2)cc(OC)c1OC (stereo not given) |  |  | 
32 | 98 | C(CCCN1CCCC1)CCNCCSSCCNCCCCCCN1CCCC1 |  |  | 
33 | 44 | O=C(Cc1ccccc1)NCCCCCCNCCSSCCNCCCCCCNC(=O)Cc1ccccc1 |  |  | 
34 |  | c1ccc2c(c1)OC[C@@H](CNCCCCCCNCCSSCCNCCCCCCNC[C@@H]1COc3ccccc3O1)O2 | 68 | inactive | 
35 | 81 | COc1ccc(C(O)CNCCCCCCNCCSSCCNCCCCCCNCC(O)c2ccc(OC)cc2)cc1 (stereo not given) |  |  | 
36 | 91 | COc1cccc(C(O)CNCCCCCCNCCSSCCNCCCCCCNCC(O)c2cccc(OC)c2)c1 (stereo not given) |  |  | 
37 | 13 | OC(CNCCCCCCNCCSSCCNCCCCCCNCC(O)c1ccccc1)c1ccccc1 (stereo not given) | 40 |  | 
38 |  | Nc1ccccc1C(=O)NCCCCCCNCCSSCCNCCCCCCNC(=O)c1ccccc1N | 55 | inactive | 
39 | 41 | CN(CCCCCCN1CCCC1)CCSSCCN(C)CCCCCCN1CCCC1 |  |  | 
40 |  | C1CCN(CCSSCCN2CCCCC2)CC1 |  | inactive | inhibition (Rattus norvegicus [5]): inactive
